# Reference: PubChem BioAssay
# “And” between values parts separate entries of the source, which are not always exact repeats. Equal values may be shown once. The source made the active and inactive calls.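 The calls were made as follows, unless noted: active = viability loss from added drug above about 55%, and viability with drug at most 40%, in both replicates (limit read from the data, passing the limit was not always enough); inconclusive = both conditions met in only one replicate; inactive = neither replicate meets both conditions.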 Peptide text beside a SMILES is read from it. * marks the point of attachment. Boc = CC(C)(C)OC(=O)*
# Key:
# [1] = Her2 expression decrease, cell viability multiplex – SKBR3 breast tumor cells, AlphaScreen, ATP viability, primary screen (AID 461;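 active = Her2 level under about 52% in both replicate screens, with viability over 70% of control, limit read from the data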;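 as to Her2 level: lower value means less Her2 protein in the cells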;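 as to viability: percent of carrier control wells set as 100% viability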); settings: SKBR3 Her2 protein level, 18-24 h, measured here: SKBR3 viability, ATP luminescence, at 10 µM
# [2] = biological target: Receptor tyrosine-protein kinase erbB-2 (Homo sapiens) (UniProt P04626); assay: as above; settings: 18-24 h, at 10 µM, stronger effect = lower value
# Sequence of Receptor tyrosine-protein kinase erbB-2 (Homo sapiens) (P04626 whole entry, looked up): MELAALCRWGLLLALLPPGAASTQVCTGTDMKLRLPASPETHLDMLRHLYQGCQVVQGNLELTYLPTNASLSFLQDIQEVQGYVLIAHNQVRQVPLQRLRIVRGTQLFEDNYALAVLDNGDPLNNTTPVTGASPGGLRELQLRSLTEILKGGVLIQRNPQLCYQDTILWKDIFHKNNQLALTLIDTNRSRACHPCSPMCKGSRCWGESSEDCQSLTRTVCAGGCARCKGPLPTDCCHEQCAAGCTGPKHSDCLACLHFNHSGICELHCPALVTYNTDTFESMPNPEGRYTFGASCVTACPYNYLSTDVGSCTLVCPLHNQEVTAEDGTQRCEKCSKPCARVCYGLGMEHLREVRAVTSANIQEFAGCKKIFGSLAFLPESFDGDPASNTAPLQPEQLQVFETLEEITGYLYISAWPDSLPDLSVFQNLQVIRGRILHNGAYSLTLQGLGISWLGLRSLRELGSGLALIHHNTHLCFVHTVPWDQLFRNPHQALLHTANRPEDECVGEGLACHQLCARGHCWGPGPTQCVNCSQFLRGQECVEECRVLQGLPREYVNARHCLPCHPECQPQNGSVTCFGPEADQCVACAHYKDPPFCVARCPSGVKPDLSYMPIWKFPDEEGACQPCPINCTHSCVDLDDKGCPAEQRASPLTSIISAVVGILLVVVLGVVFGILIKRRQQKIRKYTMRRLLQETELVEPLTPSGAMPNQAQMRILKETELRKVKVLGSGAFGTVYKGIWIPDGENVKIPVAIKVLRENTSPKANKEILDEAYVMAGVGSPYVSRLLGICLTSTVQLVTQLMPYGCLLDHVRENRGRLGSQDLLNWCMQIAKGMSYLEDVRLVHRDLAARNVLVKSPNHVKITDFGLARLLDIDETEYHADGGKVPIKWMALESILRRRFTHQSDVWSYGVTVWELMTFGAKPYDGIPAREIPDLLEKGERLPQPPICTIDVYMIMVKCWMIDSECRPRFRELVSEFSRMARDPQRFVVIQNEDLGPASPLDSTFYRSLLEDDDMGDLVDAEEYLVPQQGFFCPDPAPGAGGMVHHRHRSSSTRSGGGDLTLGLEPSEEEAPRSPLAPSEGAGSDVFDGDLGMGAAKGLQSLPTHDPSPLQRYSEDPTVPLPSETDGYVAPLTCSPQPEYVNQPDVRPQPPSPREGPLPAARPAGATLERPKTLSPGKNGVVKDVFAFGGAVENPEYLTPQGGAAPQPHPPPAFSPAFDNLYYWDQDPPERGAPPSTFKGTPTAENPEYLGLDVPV
# [3] = reduced viability of SK-BR-3 breast cancer cells – cell-based, 24 h, human, pilot screen (AID 572;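 active = viability at or below 10% of carrier control in both of two separate runs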;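 also: compound exposure lasted between 18 and 24 h rather than exactly 24 h; 100% = carrier-treated control wells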); settings: SK-BR-3 viability, CellTiter-Glo luminescence, at 10 µM, stronger effect = lower value
# [4] = HUVEC growth inhibition – cell-based, human, primary screen (AID 575;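 active = viability at or below 30% in both replicate assays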;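 also: 100% = median of untreated cell wells with 0.1% DMSO on each plate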); settings: HUVEC proliferation, CellTiter-Glo luminescence, 72 h; at 10 µM; stronger effect = lower value
# Summary of the method: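 Test system: primary human umbilical vein endothelial cells; medium: endothelial basal medium with 2% FBS plus growth supplements; dosing: 10 µM compound only; times: 72 h treatment at 37 °C; signal: CTG luminescence; read-out: % viability relative to median vehicle-well signal on each plate; control set: vehicle and MePR control wells; plate: 384-well, collagen-coated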
# [5] = H69AR cell proliferation blockers – human, duplicate replicates, primary screen (AID 580;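 active = viability at or under a set limit in both replicates, limit being median viability minus 3 SD, cut at about 48% in these data, passing the limit was not always enough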;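 also: 100% = mean luminescence of untreated wells and 0% = no signal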); settings: H69AR lung tumor cells viability, ATP luminescence, 72 h; at 10 µM; stronger effect = lower value
# [6] = MRP1 drug-resistance reversers in H69AR cells – cell-based, doxorubicin co-treatment, pilot screen (AID 601); settings: CellTiter-Glo, 72 h, at 10 µM; for differential viability (reversal): stronger effect = higher value
# [7] = yeast transport mutant growth inhibition pilot in 384-well plates, post-Golgi transport modulator project (AID 636; in the data active = inhibition above about 31%); settings: absorbance 615 nm, about 18 h, stronger effect = higher value
# [8] = growth suppression of yeast trafficking mutant, preliminary HTS, modulators of trafficking downstream of Golgi apparatus project, 1536-format plate, OD 615 nm (AID 637; in the data active = inhibition above about 30%); settings: yeast transport mutant growth, absorbance 615 nm, 18 h; stronger effect = higher value
# [9] = H69AR cells + 2 uM doxorubicin, measured here: viability with 2 uM doxorubicin, stronger effect = lower value
# [10] = H69AR cells, compound alone cytotoxicity
Structure (SMILES),viability [1],Her2 level [2],viability [3],viability [4],viability [5],differential viability (reversal) ([6]; H69AR cells + 2 uM doxorubicin),"viability [6, 9]","viability [6, 10]",inhibition [7],inhibition [8]
CCSc1nnc(NC(=O)C2CCCN(S(=O)(=O)c3cnc[nH]3)C2)s1 (stereo not given),105%,97.5% (inactive),105% (inactive),89.9% (inactive),91.3% (inactive),1.98% (inactive),89.4%,91.3%,-2.27% (inactive),2.83% (inactive)
CCOC(=O)c1cc2c(=O)n3cccc(C)c3nc2n(CCc2ccccc2)c1=N,82%,72% (inactive),82% (inactive),75.9% (inactive),77.9% (inactive),-1.89% (inactive),79.8%,77.9%,-4.8% (inactive),5.9% (inactive)
CC(=O)c1cc(F)c(N2CCN(C(=O)Cc3ccccc3)CC2)cc1C,96.5%,97% (inactive),96.5% (inactive),107% (inactive),93.5% (inactive),-7.49% (inactive),101%,93.5%,0% (inactive),-4.35% (inactive)
Cc1cc(C)cc(OCCCC(=O)O)c1,114%,97% (inactive),114% (inactive),67.9% (inactive),95.3% (inactive),3.5% (inactive),91.8%,95.3%,-5.6% (inactive),-0.16% (inactive)
CC(C(=O)Nc1ccccc1-c1ccccc1)N1CCN(C(=O)c2ccco2)CC1 (stereo not given),91.5%,95% (inactive),91.5% (inactive),96.2% (inactive),74.1% (inactive),8.3% (inactive),65.8%,74.1%,-6.18% (inactive),0.32% (inactive)
O=C(CCN1C(=O)C2C3C=CC(C3)C2C1=O)N1CCN(c2ccccc2Cl)CC1 (stereo not given),97%,89.5% (inactive),97% (inactive),82.3% (inactive),96% (inactive),8.21% (inactive),87.8%,96%,-5% (inactive),-3.17% (inactive)
O=C(CSc1nnc(Cc2ccccc2)n1C1CCCCC1)N1CCOCC1,92.5%,110% (inactive),92.5% (inactive),97.9% (inactive),95.6% (inactive),6.44% (inactive),89.2%,95.6%,-3.03% (inactive),-3.97% (inactive)
Cc1ccc(-c2nc3ncccc3o2)cc1NC(=O)c1ccco1,97.5%,76.5% (inactive),97.5% (inactive),100% (inactive),99.2% (inactive),7.96% (inactive),91.3%,99.2%,-6.76% (inactive),-2.62% (inactive)
CC(C)(C)OC(=O)N1CCCC1C(=O)NC(Cc1ccccc1)C(=O)O (stereo not drawn) (Boc-Pro-Phe-OH; configuration not given here),116%,102% (inactive),116% (inactive),96.1% (inactive),104% (inactive),8.93% (inactive),95.2%,104%,-4.59% (inactive),0.48% (inactive)
COc1ccc2c(c1OC)C(=O)OC2C1c2c(cc3c(c2OC)OCO3)CCN1C (stereo not given),89%,90.5% (inactive),89% (inactive) and 83% (inactive),70.2% (inactive) and 90.3% (inactive),73.8% (inactive),-40% (inactive) and -23.1% (inactive),91.6% and 97%,51.7% and 73.8%,1.95% (inactive) and -2.86% (inactive),4.92% (inactive) and 5.33% (inactive)
CCN(CC)CC(C)CNC(=O)CC(C(=O)N1CCc2ccccc21)n1ccnc1 (stereo not given),88.5%,106% (inactive),88.5% (inactive),104% (inactive),95.9% (inactive),-7.88% (inactive),104%,95.9%,0.52% (inactive),-9.34% (inactive)
CCOC(=O)N1CCN(CC(=O)c2c(C)[nH]c3ccccc23)CC1,94%,98% (inactive),94% (inactive),79.9% (inactive),75.2% (inactive),-7.93% (inactive),83.1%,75.2%,-5.41% (inactive),-3.93% (inactive)
CCS(=O)(=O)Nc1ccc(C(=O)CC2(O)C(=O)Nc3ccccc32)cc1 (stereo not given),105%,91% (inactive),105% (inactive),90.3% (inactive),89.5% (inactive),-7.81% (inactive),97.3%,89.5%,-5.87% (inactive),2.13% (inactive)
OCc1nc(CO)n(Cc2ccccc2)n1,85.5%,84% (inactive),85.5% (inactive),88.7% (inactive),102% (inactive),-5.83% (inactive),108%,102%,-1.05% (inactive),-0.48% (inactive)
COCCN1C(=O)c2oc3c(C)cc(C)cc3c(=O)c2C1c1cccc(O)c1 (stereo not given),101%,89.5% (inactive),101% (inactive),102% (inactive),88.1% (inactive),-2.81% (inactive),90.9%,88.1%,-5.26% (inactive),-3.23% (inactive)
O=C(NCc1ccco1)c1cccn2c(=O)c3sccc3nc12,104%,74.5% (inactive),104% (inactive),82.5% (inactive),58.4% (inactive),-24% (inactive),82.4%,58.4%,-1.2% (inactive),-7.87% (inactive)
